# In ChEMBL document CHEMBL1145421, “Discovery of novel antitumor antimitotic agents that also reverse tumor resistance” (J Med Chem, 2007):
# Activity calls are given as the source filed them. The rule behind the calls is not given here.
# Assays:
# HL-60 [1] = assay: Cell cycle arrest in HL60 cells assessed as accumulation in G0/G1 phase at 6 uM; type: functional, Homo sapiens
# Procedure, shortened: (§1)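 HL-60 cells exposed 24 or 48 h to drug or ethanol vehicle. Nuclei prepared by detergent-trypsin method: citrate/sucrose/DMSO buffer, trypsin, then trypsin inhibitor plus RNase A, then propidium iodide with spermine, 30 min at 4 °C. Filtered, resuspended, DNA content measured by flow cytometry. Percentages given for G0/G1, S and G2/M. Mean ± SEM.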
# A10 [2] = assay: Prevention of paracrystal formation in rat A10 cells at 10 uM; type: functional, cell-based
# HT-29 = assay: Growth inhibition of HT29 cells; type: functional; conditions: Homo sapiens
# SNB-75 = assay: Growth inhibition of SNB75 cells; type: functional; conditions: Homo sapiens
# UACC-62 = assay: Growth inhibition of UACC62 cells; type: functional; conditions: Homo sapiens
# CAKI-1 = assay: Growth inhibition of CAKI1 cells; type: functional; conditions: Homo sapiens
# HOP-92 = assay: Growth inhibition of HOP92 cells; type: functional; conditions: Homo sapiens
# U-251 = assay: Growth inhibition of U251 cells; type: functional; conditions: Homo sapiens
# 786-0 = assay: Growth inhibition of 786-0 cells; type: functional; conditions: Homo sapiens
# UACC-257 = assay: Growth inhibition of UACC257 cells; type: functional; conditions: Homo sapiens
# RPMI-8226 = assay: Growth inhibition of RPMI8226 cells; type: functional; conditions: Homo sapiens
# EKVX = assay: Growth inhibition of EKVX cells; type: functional; conditions: Homo sapiens
# Hs-578T = assay: Growth inhibition of HS578T cells; type: functional; conditions: Homo sapiens
# [3] = Growth inhibition of Pgp deficient MCF7/VP cells expressing MRP1; type: functional, cell-based; conditions: Homo sapiens
# Procedure, shortened: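 NCI/ADR (Pgp-overexpressing) or MCF-7/VP (MRP1-expressing, Pgp-negative) cells were seeded at about 15% confluency and allowed to attach for 24 h. They were then exposed for 48 h to varying compound concentrations, limited by solubility, without added vinca drug. Survival was read by sulforhodamine B binding against ethanol solvent controls. Each value is the mean of three equally treated wells.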
# CCRF-CEM = assay: Growth inhibition of CCRF-CEM cells; type: functional; conditions: Homo sapiens
# NIH3T3 = assay: Induction of microtubule loss in NIH/3T3 cells after 24 hrs; type: functional, cell-based; conditions: Mus musculus
# MDA-N = assay: Growth inhibition of MDA-N cells; type: functional; conditions: Homo sapiens
# NCI/ADR-RES = assay: Growth inhibition of NCI/ADR-RES cells; type: functional; conditions: Homo sapiens
# KM12 = assay: Growth inhibition of KM12 cells; type: functional; conditions: Homo sapiens
# COLO 205 = assay: Growth inhibition of COLO205 cells; type: functional; conditions: Homo sapiens
# ACHN = assay: Growth inhibition of ACHN cells; type: functional; conditions: Homo sapiens
# SNB-19 = assay: Growth inhibition of SNB19 cells; type: functional; conditions: Homo sapiens
# MDA-MB-435 = assay: Growth inhibition of MDA-MB-435 cells; type: functional; conditions: Homo sapiens
# MCF7 = assay: Effect on Waf1 protein expression in MCF7 cells after 24 hrs; type: functional, cell-based; conditions: Homo sapiens
# Procedure, shortened: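 MCF-7 cells exposed 24 h to the indicated concentrations or ethanol control. Cells lysed and protein levels assessed by Western blot. One of two similar experiments.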
# [4] = Growth inhibition of LOX IMV1 cells; type: functional; conditions: Homo sapiens
# K562 = assay: Growth inhibition of K562 cells; type: functional; conditions: Homo sapiens
# SF-295 = assay: Growth inhibition of SF295 cells; type: functional; conditions: Homo sapiens
# [5] = Cytotoxicity against Pgp overexpressing human NCI/ADR cells after 48 hrs by SRB binding assay; type: functional, cell-based; conditions: NCI/ADR-RES
# Procedure, shortened: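 NCI/ADR (Pgp-overexpressing) cells seeded at ~15% confluency and allowed 24 h to attach. Exposed 48 h to graded concentrations, as solubility allowed, without vinblastine. Survival measured by sulforhodamine B binding as % decrease in SRB binding versus ethanol-vehicle controls, mean of three wells per condition.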
# HL-60 [6] = assay: Cell cycle arrest in HL60 cells assessed as accumulation in S phase at 6 uM; type: functional, Homo sapiens; procedure, shortened: as §1
# BT-549 = assay: Growth inhibition of BT549 cells; type: functional; conditions: Homo sapiens
# TK-10 = assay: Growth inhibition of TK10 cells; type: functional; conditions: Homo sapiens
# DU-145 = assay: Growth inhibition of DU145 cells; type: functional; conditions: Homo sapiens
# A498 = assay: Growth inhibition of A498 cells; type: functional; conditions: Homo sapiens
# NCI-H23 = assay: Growth inhibition of NCI-H23 cells; type: functional; conditions: Homo sapiens
# OVCAR-4 = assay: Growth inhibition of OVCAR4 cells; type: functional; conditions: Homo sapiens
# NCI-H522 = assay: Growth inhibition of NCI-H522 cells; type: functional; conditions: Homo sapiens
# A10 [7] = assay: Induction of microtubule depolymerization in rat A10 cells at 10 uM; type: functional, cell-based
# Procedure, shortened: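 Rat A-10 smooth muscle cells were grown to near confluency on glass coverslips and treated for 24 h, with ethanol as control. Microtubules were stained by indirect immunofluorescence using monoclonal anti-β-tubulin and a fluorescein-conjugated anti-mouse IgG, then imaged by confocal laser scanning microscopy.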
# HCT-116 = assay: Growth inhibition of HCT116 cells; type: functional; conditions: Homo sapiens
compound,measurement,setting,value
COc1cc(CCc2cn(Cc3ccccc3)c3nc(N)nc(C)c23)cc(OC)c1OC,Activity,HL-60 [1],80%
same,Activity,A10 [2],inactive
same,GI50,HT-29,281 nM
same,GI50,SNB-75,358 nM
same,GI50,UACC-62,39.9 nM
same,GI50,CAKI-1,366 nM
same,GI50,HOP-92,467 nM
same,GI50,U-251,144 nM
same,GI50,786-0,254 nM
same,GI50,UACC-257,80.2 nM
same,GI50,RPMI-8226,439 nM
same,GI50,EKVX,424 nM
same,GI50,Hs-578T,283 nM
same,IC50,[3],180 nM
same,GI50,CCRF-CEM,58 nM
same,Activity,NIH3T3,Active
same,GI50,MDA-N,< 10 nM
same,GI50,NCI/ADR-RES,145 nM
same,GI50,KM12,194 nM
same,GI50,COLO 205,190 nM
same,GI50,ACHN,728 nM
same,GI50,SNB-19,273 nM
same,GI50,MDA-MB-435,10.1 nM
same,Activity,MCF7,Active
same,GI50,[4],250 nM
same,GI50,K562,84.6 nM
same,GI50,SF-295,41.8 nM
same,IC50,[5],250 nM
same,Activity,HL-60 [6],10.3%
same,GI50,BT-549,> 1000 nM
same,GI50,TK-10,961 nM
same,GI50,DU-145,224 nM
same,GI50,A498,136 nM
same,GI50,NCI-H23,278 nM
same,GI50,OVCAR-4,821 nM
same,GI50,NCI-H522,47.7 nM
same,Activity,A10 [7],Active
same,GI50,HCT-116,286 nM
